{
  "source": "ChEMBL document CHEMBL5154905",
  "about": "“Reversible Monoacylglycerol Lipase Inhibitors: Discovery of a New Class of Benzylpiperidine Derivatives” (J Med Chem, 2022)",
  "key": {"[1]": {"biological_target": "T1, Fatty-acid amide hydrolase 1 (Mus musculus) (UniProt O08914)", "T1 sequence (whole entry)": "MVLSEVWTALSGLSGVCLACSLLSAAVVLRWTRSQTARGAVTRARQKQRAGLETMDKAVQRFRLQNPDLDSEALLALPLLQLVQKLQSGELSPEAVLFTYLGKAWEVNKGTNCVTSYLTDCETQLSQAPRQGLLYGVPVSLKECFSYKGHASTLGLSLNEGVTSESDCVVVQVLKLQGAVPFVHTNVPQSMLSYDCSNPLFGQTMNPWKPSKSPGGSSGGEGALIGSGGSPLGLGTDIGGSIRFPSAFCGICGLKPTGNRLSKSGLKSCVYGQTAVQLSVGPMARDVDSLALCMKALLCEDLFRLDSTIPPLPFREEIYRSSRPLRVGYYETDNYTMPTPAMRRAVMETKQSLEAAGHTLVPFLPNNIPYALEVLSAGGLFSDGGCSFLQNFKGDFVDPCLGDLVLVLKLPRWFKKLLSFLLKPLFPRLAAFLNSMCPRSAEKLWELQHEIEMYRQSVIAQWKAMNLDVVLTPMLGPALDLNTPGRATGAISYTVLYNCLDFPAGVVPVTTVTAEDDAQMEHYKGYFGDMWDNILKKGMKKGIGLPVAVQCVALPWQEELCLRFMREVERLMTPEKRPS", "assay": "Inhibition of FAAH in mouse brain membrane at 10 uM using TAMRA-FP serine hydrolase probe as substrate preincubated for 25 mins followed by substrate addition and measured after 25 mins SDS-PAGE analysis", "assay_type": "cell membranes", "details": "time 50.0 min", "procedure,_shortened": "(§1)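 Mouse half-brain membrane fraction (800g supernatants spun at 16000g, 4 °C; pellet in 50 mM Tris-HCl pH 7.4), diluted to 4 mg/mL in PBS. Preincubated 25 min at 25 °C with test agent (10 μM final) or DMSO, then TAMRA-FP (125 nM final) 25 min at 25 °C. Stopped in Laemmli buffer at 90 °C, run on 12% SDS-PAGE, in-gel fluorescence read. Coomassie confirmed loading. Three independent experiments.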"}, "[2]": {"assay": "Cytotoxicity against human hTERT-HPNE cells assessed as cell growth inhibition incubated for 72 hrs by sulforhodamine B assay", "assay_type": "toxicity, cell-based", "procedure,_shortened": "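SRB growth-inhibition assay. Cells were seeded at 5000 per well and treated after 24 h, once a monolayer had formed, with MAGL inhibitors (0.1–50 μM) for 72 h. Cells were then fixed with trichloroacetic acid at 4 °C and stained with SRB. Bound dye was dissolved in Tris base and read at 490 and 540 nm. IC50 came from curve fitting.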"}, "[3]": {"assay": "Stability of the compound in PBS buffer at pH 7.4 at 500 uM measured up to 24 hrs by UV/LC-MS analysis", "assay_type": "physicochemical", "details": "pH 7.4, 24 h"}, "PDAC-3 [4]": {"test_system": "PDAC-3", "assay": "Induction of apoptosis in human PDAC-3 cells at IC50 measured after 72 hrs by Annexin-V/FITC staining based assay", "assay_type": "functional, cell-based", "procedure,_shortened": "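Fixed with paraformaldehyde, stained with annexin V/FITC in HEPES-buffered saline (pH 7.4) with 2.5 mM CaCl2. Fluorescence read at ex 485/em 535 nm and normalised to cell number from crystal violet staining (595 nm). Triplicate measurements, expressed relative to untreated control.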"}, "PDAC-3 [5]": {"test_system": "PDAC-3", "assay": "Synergistic antiproliferative activity against human PDAC-3 cells assessed as increase in ENT1 expression at 5 times IC50 incubated for 24 hrs in presence of gemcitabine by qRT-PCR analysis", "assay_type": "functional, cell-based"}, "[6]": {"assay": "Apparent permeability of the compound in PBS buffer pH 7.4 assessed as membrane retention at 0.5 mM incubated for 5 hrs by PAMPA based UV/LC-MS analysis", "assay_type": "ADME", "details": "pH 7.4, 5 h, 500 µM"}, "[7]": {"assay": "Stability of the compound in pooled human plasma at 3 mM measured up to 24 hrs by UV/LC-MS assay", "assay_type": "ADME, cell-free", "details": "read-out: Stability"}, "[8]": {"assay": "Aqueous solubility of compound at 1 mg/ml incubated for 24 hrs by LC-MS/MS analysis", "assay_type": "physicochemical", "details": "buffer"}, "[9]": {"assay": "Stability of the compound in MeOH solution at 500 uM measured up to 24 hrs by UV/LC-MS analysis", "assay_type": "physicochemical"}, "PDAC-3 [10]": {"test_system": "PDAC-3", "assay": "Induction of apoptosis in human PDAC-3 cells assessed as increase in caspase-3 level at IC50 measured after 72 hrs by immunoassay", "assay_type": "functional, cell-based", "procedure,_shortened": "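Cell extracts assayed with a human active caspase-3 ELISA; absorbance 450 nm minus 540 nm. Quantified against a recombinant human caspase-3 standard curve. Triplicate measurements, expressed relative to untreated cells.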"}, "PDAC-3 [11]": {"test_system": "PDAC-3", "assay": "Antimigratory activity against human PDAC-3 cells assessed as reduction in MMP9 expression at 5 times IC50 incubated for 24 hrs by qRT-PCR analysis", "assay_type": "functional, cell-based"}, "[12]": {"assay": "Induction of apoptosis in human PDAC-2 cells assessed as fold change in apoptotic rate at IC50 measured after 72 hrs by Annexin-V/FITC staining based assay relative to control", "assay_type": "functional", "procedure,_shortened": "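Then paraformaldehyde-fixed and stained with annexin V/FITC in HEPES/NaCl/CaCl2 buffer, pH 7.4. Fluorescence read at ex 485/em 535 nm, normalised to cell number by crystal violet (595 nm). Expressed relative to untreated control (=1). Triplicate, mean ± SEM.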"}, "PDAC-3 [13]": {"test_system": "PDAC-3", "assay": "Induction of apoptosis in human PDAC-3 cells assessed as reduction in Bcl-2 […] expression at 5 times IC50 incubated for 24 hrs by qRT-PCR analysis", "assay_type": "functional, cell-based"}, "PDAC-3 [14]": {"test_system": "PDAC-3", "assay": "Antiproliferative activity against human PDAC-3 cells assessed as cell growth inhibition incubated for 72 hrs by sulforhodamine B assay", "assay_type": "functional, cell-based", "procedure,_shortened": "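Primary PDAC3 culture in RPMI-1640 with 10% newborn calf serum, penicillin/streptomycin, 37 °C, 5% CO2. Seeded 5000 cells/well; after 24 h exposed 72 h to MAGL inhibitor (0.1–50 μM, DMSO stock diluted in medium).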"}, "[15]": {"biological_target": "T2, Monoacylglycerol lipase ABHD6 (Mus musculus) (UniProt Q8R2Y0)", "T2 sequence (whole entry)": "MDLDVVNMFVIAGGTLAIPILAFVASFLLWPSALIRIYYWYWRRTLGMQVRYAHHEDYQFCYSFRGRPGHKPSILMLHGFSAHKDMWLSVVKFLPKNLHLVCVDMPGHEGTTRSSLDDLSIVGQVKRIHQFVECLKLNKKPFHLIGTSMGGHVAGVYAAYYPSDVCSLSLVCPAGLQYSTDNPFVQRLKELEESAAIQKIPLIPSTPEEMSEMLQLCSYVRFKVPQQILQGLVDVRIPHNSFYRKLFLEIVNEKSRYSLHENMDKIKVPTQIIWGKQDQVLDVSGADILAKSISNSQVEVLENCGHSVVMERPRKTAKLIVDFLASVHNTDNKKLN", "assay": "Inhibition of ABHD6 in mouse brain membrane at 10 uM using TAMRA-FP serine hydrolase probe as substrate preincubated for 25 mins followed by substrate addition and measured after 25 mins SDS-PAGE analysis", "assay_type": "cell membranes", "details": "time 50.0 min", "procedure,_shortened": "as §1"}, "[16]": {"biological_target": "T3, Lysophosphatidylserine lipase ABHD12 (Mus musculus) (UniProt Q99LR1)", "T3 sequence (whole entry)": "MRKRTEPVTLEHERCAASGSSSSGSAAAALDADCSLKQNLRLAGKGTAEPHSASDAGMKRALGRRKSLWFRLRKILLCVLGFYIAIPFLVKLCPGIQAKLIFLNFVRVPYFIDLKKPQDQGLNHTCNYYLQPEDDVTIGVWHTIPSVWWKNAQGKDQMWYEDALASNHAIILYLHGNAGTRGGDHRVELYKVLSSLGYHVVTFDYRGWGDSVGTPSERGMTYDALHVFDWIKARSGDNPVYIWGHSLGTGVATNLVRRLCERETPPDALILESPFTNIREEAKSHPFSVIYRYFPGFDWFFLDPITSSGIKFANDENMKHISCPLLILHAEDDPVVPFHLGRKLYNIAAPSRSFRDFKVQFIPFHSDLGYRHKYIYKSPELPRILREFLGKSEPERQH", "assay": "Inhibition of ABHD12 in mouse brain membrane at 10 uM using TAMRA-FP serine hydrolase probe as substrate preincubated for 25 mins followed by substrate addition and measured after 25 mins SDS-PAGE analysis", "assay_type": "cell membranes", "details": "time 50.0 min", "procedure,_shortened": "as §1"}},
  "note": "Activity calls are given as the source filed them. The rule behind the calls is not given here.",
  "data": [
    {"compound": "NC(=O)c1cccc(-c2cccc(OC(=O)NC3CCCCC3)c2)c1", "values": [
      {"measurement": "inhibition", "setting": "[1]", "value": "Active"}
    ]},
    {"compound": "O=C(c1cc(O)ccc1F)N1CCC(Cc2cccc(Oc3cc(C(F)(F)F)ccn3)c2)CC1", "values": [
      {"measurement": "IC50 at 72 h", "setting": "[2]", "value": "> 20", "unit": "µM"},
      {"measurement": "Stability", "setting": "[3]", "value": "> 24", "unit": "h"},
      {"measurement": "Activity", "setting": "PDAC-3 [4]", "value": "Active"},
      {"measurement": "Activity", "setting": "PDAC-3 [5]", "value": "Active"},
      {"measurement": "R%", "setting": "[6]", "value": 38.9, "unit": "%"},
      {"measurement": "half-life at 3000 µM", "setting": "[7]", "value": "> 24", "unit": "h"},
      {"measurement": "logS0", "setting": "[8]", "value": "< -8.676"},
      {"measurement": "solubility", "setting": "[8]", "value": "< 1", "unit": "ng/mL"},
      {"measurement": "Stability", "setting": "[9]", "value": "> 24", "unit": "h"},
      {"measurement": "Activity", "setting": "PDAC-3 [10]", "value": "Active"},
      {"measurement": "Activity", "setting": "PDAC-3 [11]", "value": "Active"},
      {"measurement": "fold change (FC)", "setting": "[12]", "value": 4},
      {"measurement": "Activity", "setting": "PDAC-3 [13]", "value": "Active"}
    ]},
    {"compound": "O=C(Oc1ccc([N+](=O)[O-])cc1)N1CCC(C(O)(c2ccc3c(c2)OCO3)c2ccc3c(c2)OCO3)CC1", "values": [
      {"measurement": "Activity", "setting": "PDAC-3 [4]", "value": "Active"},
      {"measurement": "Activity", "setting": "PDAC-3 [14]", "value": "Active"},
      {"measurement": "Activity", "setting": "PDAC-3 [10]", "value": "Active"}
    ]},
    {"compound": "O=C(OC(C(F)(F)F)C(F)(F)F)N1CCN(Cc2ccc(C(F)(F)F)cc2N2CCCC2)CC1", "values": [
      {"measurement": "Activity", "setting": "PDAC-3 [4]", "value": "Active"},
      {"measurement": "Activity", "setting": "PDAC-3 [14]", "value": "Active"},
      {"measurement": "Activity", "setting": "PDAC-3 [10]", "value": "Active"}
    ]},
    {"compound": "CN(Cc1cccc(-c2ccncc2)c1)C(=O)Oc1ccc(-c2ccc(C(N)=O)cc2)cc1", "values": [
      {"measurement": "inhibition", "setting": "[15]", "value": "Active"}
    ]},
    {"compound": "CCCCCCCCCCC[C@@H](C[C@@H]1OC(=O)[C@H]1CCCCCC)OC(=O)[C@H](CC(C)C)NC=O", "values": [
      {"measurement": "inhibition", "setting": "[15]", "value": "Active"},
      {"measurement": "inhibition", "setting": "[16]", "value": "Active"}
    ]},
    {"compound": "O=C(c1ccc(Sc2cccc(C(F)(F)F)c2)cc1)C1CCN(C(=O)c2cc(O)ccc2F)CC1", "values": [
      {"measurement": "Stability", "setting": "[3]", "value": "> 24", "unit": "h"},
      {"measurement": "R%", "setting": "[6]", "value": 52.6, "unit": "%"},
      {"measurement": "half-life at 3000 µM", "setting": "[7]", "value": "> 24", "unit": "h"},
      {"measurement": "logS0", "setting": "[8]", "value": "< -8.702"},
      {"measurement": "solubility", "setting": "[8]", "value": "< 1", "unit": "ng/mL"},
      {"measurement": "Stability", "setting": "[9]", "value": "> 24", "unit": "h"}
    ]},
    {"compound": "Nc1ccn([C@@H]2O[C@H](CO)[C@@H](O)C2(F)F)c(=O)n1", "values": [
      {"measurement": "Activity", "setting": "PDAC-3 [4]", "value": "Active"},
      {"measurement": "Activity", "setting": "PDAC-3 [10]", "value": "Active"}
    ]}
  ]
}
